Screens (PubChem)
bIAP act – increases bovine intestinal alkaline phosphatase activity; purified bovine IAP, CDP-star luminescence, 30 min; active compounds read high; fold of DMSO-control signal, blank-subtracted; activation factor at 20 µM; 0.17% of 200,000 active; AID 1016;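 active = activation factor of 2 or more at 20 µM, a signal rise over negative controls twice the positive control's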
hIAP activ – human IAP activation. AID 2524. 0.16% of 330,000 active. activation factor at 10 µM. purified human IAP, CDP-Star luminescence, 30 min; active compounds read high; 1 = vehicle-only enzyme, 0 = enzyme-free background;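 active = activation factor of the enzyme at least 2-fold when tested at 20 µM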
Target sequence (P09923 whole entry, looked up): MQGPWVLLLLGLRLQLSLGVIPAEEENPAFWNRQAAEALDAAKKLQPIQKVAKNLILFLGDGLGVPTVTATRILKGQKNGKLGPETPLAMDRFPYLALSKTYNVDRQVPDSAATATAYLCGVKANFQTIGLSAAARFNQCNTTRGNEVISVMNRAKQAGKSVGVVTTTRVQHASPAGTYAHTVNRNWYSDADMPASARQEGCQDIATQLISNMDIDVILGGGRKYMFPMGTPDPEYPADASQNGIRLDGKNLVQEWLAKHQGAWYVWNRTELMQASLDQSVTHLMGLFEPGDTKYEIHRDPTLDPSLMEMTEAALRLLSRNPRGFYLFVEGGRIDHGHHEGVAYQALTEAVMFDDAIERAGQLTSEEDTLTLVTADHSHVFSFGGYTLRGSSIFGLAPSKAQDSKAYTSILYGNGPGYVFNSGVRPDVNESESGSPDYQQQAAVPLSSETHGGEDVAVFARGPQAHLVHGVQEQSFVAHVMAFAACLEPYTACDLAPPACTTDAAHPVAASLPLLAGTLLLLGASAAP
mIAP act – increases mouse intestinal alkaline phosphatase activity. muIAP, CDP-Star luminescence, 30 min; active compounds read high; 1 = vehicle-only enzyme signal, 0 = enzyme-free wells. activation factor at 10 µM. 0.24% of 330,000 active;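 active = activation factor of at least 2 at 20 µM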
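Assay system: mouse IAP enzyme; reagent: chemiluminescent substrate CDP-Star; dosing: test compounds delivered from DMSO solution; schedule: 30 min at room temperature; measured by: luminescence from enzymatic CDP-Star hydrolysis; controls: DMSO-only wells and no-enzyme negative control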
bIAP inh – blocks bovine intestinal alkaline phosphatase activity. purified bovine IAP, CDP-star luminescence, 30 min. inhibition, % at 20 µM. 190,000 tested, under 10 active;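 active = over 50% inhibition of intestinal alkaline phosphatase at 20 µM in the single-dose screen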
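test system = bovine IAP enzyme | medium = DEA buffer 100 mM, pH 9.8, with MgCl2 1.0 mM, ZnCl2 0.02 mM | detection = luminescence | dosing = single compound dose of 20 µM, 2% DMSO final | incubation = 30 min reaction at room temperature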
hIAP inh – human IAP inhibition; 0.12% of 330,000 active; AID 2544; purified IAP, CDP-Star luminescence, 30 min; P09923; inhibition, % at 10 µM;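 active = inhibition reaching a set limit with compound at 10 µM in the primary screen, cut at about 35% in these data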;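 note: plate controls were DMSO wells with enzyme for no effect and no-enzyme buffer wells for full effect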
mIAP block – mouse IAP inhibition. 0.2% of 330,000 active. purified mouse IAP, CDP-Star luminescence, 30 min. inhibition, % at 10 µM. AID 2806;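 active = inhibition of at least 40% at 10 µM in the primary screen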;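 note: plate controls were DMSO with enzyme for no effect and no enzyme wells for full effect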
mIAP inh conf – mouse IAP inhibition confirmation. purified mouse IAP, CDP-Star luminescence, 30 min. 4.7% of 11,000 active. AID 434971. shares compounds with mIAP block. inhibition, % at 10 µM;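 active = inhibition of at least 40% at 10 µM in either of the two replicates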;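 note: plate controls were DMSO wells with enzyme for no effect and buffer wells lacking enzyme for full effect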
Active calls of the source: *; i = inactive; . = not tested or not shown. Rows were chosen to be rich in hits. Some 0.77% of all compounds tested hit in one or more screens of this group.

SMILES	bIAP act	hIAP activ	mIAP act	bIAP inh	hIAP inh	mIAP block	mIAP inh conf
Cc1cc(C(C)(C)C)ccc1OC(=O)C1=CC=CN2CCS(=O)(=O)N=C12	.	1	0.98	.	-5	2	.
O=C1OCC=C1NNC(=O)c1cccnc1	1.1	1.2	1.2	-11	-22	-18	.
O=C(COC(=O)CNC(=O)c1ccc(Cl)c([N+](=O)[O-])c1)NC(=O)CN1CCCC1=O	.	0.94	1	.	6	-4	.
CCOC(=O)C(C)Sc1nc2c(c(=O)[nH]c(=O)n2C)n1C/C=C(/C)Cl (stereo unspecified)	1.1	0.87	0.32	-10	13	68*	71*
O=C(CCNC(=O)C1CCN(S(=O)(=O)c2ccc(F)cc2)CC1)NCc1ccncc1	.	1	1	.	-2	-4	.
C[C@H](CO)N1C[C@H](C)[C@@H](CN(C)CC2CCCCC2)Oc2c(NC(=O)Cc3ccccc3)cccc2C1=O	.	1.2	1	.	-24	-2	.
NNC(=O)c1cc(O)c(O)c(O)c1	0.8	0.97	0.37	25	3	63*	71*
Cc1ccc(C2CC(=O)N3CN(c4ccc(Br)cc4)CSC3=C2C#N)o1 (stereo unspecified)	0.7	1.5	0.39	27	-47	61*	63*
Cn1nc(OC(=O)Nc2cccc(Cl)c2)cc1C(F)(F)F	0.9	0.94	3.4*	7	6	-241	-151
O=C(COc1ccc(Cl)cc1)Nc1ncc([N+](=O)[O-])s1	1.1	.	.	-11	.	.	.
C#CCOCCOCCOCCNc1nc(N2CCN(C(=O)CCCCCCCCCCNC(=O)[C@H]([C@@H](C)CC)n3cc(CCCCN=C(N)N)nn3)CC2)nc(N2CCN(C(=O)CCCCCCCCCCNC(=O)[C@H](CCCCN)n3cc(C[C@@H](C)CC)nn3)CC2)n1	.	1.2	4*	.	-20	-296	i
Cc1nc2ccccc2c(=O)n1/N=C/c1ccc(O)c(O)c1O	.	0.99	0.43	.	1	57*	81*
C[C@H](CO)N1C[C@H](C)[C@@H](CN(C)C(=O)Nc2ccc(C(F)(F)F)cc2)Oc2ccc(NC(=O)Nc3ccc(C(F)(F)F)cc3)cc2C1=O	.	1.1	1.5	.	-9	-50	.
NS(=O)(=O)c1ccc(CCNC(=O)COC(=O)/C=C/c2cc(Br)ccc2F)cc1	.	1.1	0.99	.	-10	1	.
CCc1ccc(C2C(C#N)=C(N)SC(N)=C2C#N)s1	0.9	0.99	0.77	9	1	23	.
